Bioassay records: PubChem, several laboratories
Shown are actives, neighbours in structure and some others; about 2.5% of the full set was active somewhere.
NALP1 yeast inh: NALP1 inhibition; S. cerevisiae NALP1/ASC/caspase-1 growth, X-gal OD620, 72 h; inhibition, % at 10 µM; 280,000 compounds, 0.61% hits; AID 2071; in the data active = inhibition mostly above about 24%, no sharp cut-off; inactive = mostly below about 32%
MC4R antag cAMP: blocks human MC4R cAMP signaling | P32245 | MC4R-expressing cells, MTII-stimulated cAMP, LANCE TR-FRET | inhibition, % at 6.5 µM | 360,000 compounds, 0.48% hits | AID 540295;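 active = inhibition above its plate's cutoff, the mean of tested wells on that plate plus 3 SD, cut at about 29% in these data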
Target sequence (P32245 whole entry, looked up): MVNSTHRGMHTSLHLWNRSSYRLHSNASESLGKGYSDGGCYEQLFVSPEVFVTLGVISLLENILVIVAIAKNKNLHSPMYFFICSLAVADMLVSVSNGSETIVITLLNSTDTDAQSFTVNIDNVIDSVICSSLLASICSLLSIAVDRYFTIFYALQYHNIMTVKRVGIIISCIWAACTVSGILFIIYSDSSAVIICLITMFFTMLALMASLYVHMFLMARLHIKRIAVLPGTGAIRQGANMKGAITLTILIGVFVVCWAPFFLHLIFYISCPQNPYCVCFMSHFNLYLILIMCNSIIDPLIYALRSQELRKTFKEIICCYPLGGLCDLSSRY
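Material – human MC4R-expressing U2OS cells · Repeats – no replicates · Detection – TR-FRET with Eu-cAMP and labeled anti-cAMP, 671 nm · Times – compound 30 min, challenge 1 h, detection 1 h · Compound – single nominal compound dose of 6.5 µM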
Bfl-1 A1 inh: inhibitors of the anti-apoptotic protein A1, read as caspase activation; 330,000 compounds, 0.066% hits; caspase activation, % (test concentration not listed); MEF A1-2A-BIM cells, Caspase-Glo 3/7 luminescence, 3 h; percent of clofoctol response, vehicle zero; AID 2462;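 active = over half of replicate activation scores above 10%, or exactly half above 10 with the replicate mean above 10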
NALP3 yeast inh: NALP3 inhibition in yeast; Yeast reconstituted NLRP3/ASC/caspase-1, beta-gal luminescence, 24 h; inhibition, % at 10 µM; 330,000 compounds, 0.39% hits; AID 2825;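 active = inhibition of 50% or more; inactive = inhibition below 50%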
TbMetRS inhib: Trypanosoma brucei MetRS inhibition. purified T. brucei MetRS, ATP depletion, Kinase-Glo luminescence. inhibition, % at 11.9 µM. 360,000 compounds, 0.4% hits. AID 624268;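 active = inhibition above a per-plate cutoff of the control wells' mean inhibition plus 3 SD, cut at about 5.5% in these data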
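Dosing: 11.9 µM compound single dose, 0.9% DMSO; Assay system: purified T. brucei MetRS enzyme; Measured by: Kinase-Glo luciferase luminescence reporting remaining unconsumed ATP; Schedule: 15 min plus 2 h at 25 °C.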
MC4R ag barr: activates human MC4R beta-arrestin recruitment; U2OS MC4R beta-arrestin complementation, luminescence; percent of melanotan II response, DMSO zero; P32245; activation, % at 8.9 µM; AID 540308; 360,000 compounds, 0.98% hits;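 active = activation above a per-plate cutoff, the mean activation of sample wells on that plate plus 3 SD, cut at about 8% in these data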
Of the large screens only hits and unclear results are named; the others gave an inactive call.

S=C=Nc1cccc(C2(N3CCCCC3)CCCCC2)c1	none (no result: NALP1 yeast inh)
CCOc1cccc(CNCCc2c(C)[nH]c3ccc(OC(F)(F)F)cc23)c1O	MC4R ag barr 17
CC1OC(OC2CC(O)C3(CO)C4C(O)CC5(C)C(C6=CC(=O)OC6)CCC5(O)C4CCC3(O)C2)C(O)C(O)C1O (centres undefined)	MC4R ag barr 16 (no result: NALP1 yeast inh, Bfl-1 A1 inh, NALP3 yeast inh)
CCOC(=O)CC1=C(C(=O)OCC)C2(C(=O)Nc3ccccc32)C(C#N)=C(N)O1 (centres undefined)	Bfl-1 A1 inh 6.5
CC1CC(OC(=O)c2ccccc2)(c2ccccc2)C(C)CN1C (centres undefined)	NALP1 yeast inh 33
C[C@@H]1O[C@@H](O[C@@H]2C=C3CC[C@@H]4C(CC[C@]5(C)[C@@H](c6ccc(=O)oc6)CC[C@]45O)[C@@]3(C)CC2)[C@H](O)[C@H](O)[C@H]1O (some centres undefined)	MC4R ag barr 38 (no result: NALP1 yeast inh)
C[C@@H]1O[C@@H](O[C@@H]2C=C3CCC4C(CC[C@]5(C)[C@@H](c6ccc(=O)oc6)CC[C@]45O)[C@@]3(C)CC2)[C@H](O)[C@H](O)[C@H]1O (some centres undefined)	MC4R ag barr 25 (no result: NALP1 yeast inh)
CCn1nc(-c2cccs2)nc2c(=O)n(C)c(=O)nc1-2	NALP1 yeast inh 33, TbMetRS inhib 22 (no result: Bfl-1 A1 inh, NALP3 yeast inh)
CC(=O)OC(C)(C)/C=C/C(=O)[C@](C)(O)[C@H]1[C@H](O)C[C@@]2(C)[C@@H]3CC=C4[C@H](C[C@H](O)C(=O)C4(C)C)[C@]3(C)C(=O)C[C@]12C	none (no result: Bfl-1 A1 inh, NALP3 yeast inh)
CCC1(c2ccc(C)cc2)C(=O)NC(=S)NC1=O	none (no result: NALP1 yeast inh, MC4R antag cAMP, Bfl-1 A1 inh, NALP3 yeast inh, MC4R ag barr)
Cc1[nH]c2ccc(OC(F)(F)F)cc2c1CCNCc1cccc([N+](=O)[O-])c1	none
O=C(O)c1cc[c]([Hg][Cl])cc1	MC4R antag cAMP 70 (no result: NALP1 yeast inh)
CCCC1=C(C(=O)OCC)C2(C(=O)Nc3ccc(C)cc32)C(C#N)=C(N)O1 (centres undefined)	none
C#CCOC(=O)C1=CCCN(C)C1	none (no result: NALP1 yeast inh)
Fc1ccc(CCNCc2cccc(Cl)c2)cc1	NALP1 yeast inh 41
CC(=O)OC(C)(C)/C=C/C(=O)C(C)(O)C1[C@H](O)C[C@@]2(C)C3CC=C4C(CC[C@@H](O)C4(C)C)[C@]3(CO)C(=O)C[C@]12C (some centres undefined)	Bfl-1 A1 inh 11
COC(=O)c1ccc(CN2CCSC2=N)cc1	none
COc1ccc(C(=O)N/N=C/C23CC[C@@H](O)CC2(O)CC[C@@H]2[C@@H]3CCC3(C)C(C4=CC(=O)OC4)CCC23O)cc1 (some centres undefined)	none (no result: NALP1 yeast inh)
Cc1cccc(NC(=O)COC(=O)c2cc(C)n(C3CC3)c2C)c1	none (no result: NALP1 yeast inh)
C[C@@H]1O[C@@H](O[C@H]2C[C@@H](O)[C@]3(CO)[C@H]4[C@H](O)C[C@]5(C)[C@@H](C6COC(=O)C6)CC[C@]5(O)[C@@H]4CC[C@]3(O)C2)[C@H](O)[C@H](O)[C@H]1O (some centres undefined)	MC4R ag barr 24
O=C(COC(=O)Cc1ccccc1)NC12CC3CC(CC(C3)C1)C2	NALP1 yeast inh 24
COC1CC(OC2CCC3(C)C(CCC4C3CCC3(C)C(C5=CC(=O)OC5)C(OC(C)=O)CC43O)C2)OC(C)C1OC1OC(COC2OC(CO)C(O)C(O)C2O)C(O)C(O)C1O (centres undefined)	none (no result: MC4R antag cAMP, NALP3 yeast inh, TbMetRS inhib, MC4R ag barr)
CC(=O)OC1CC(OC2C(O)CC(OC3C(O)CC(OC4CCC5(C)C(CCC6C5CCC5(C)C(C7=CC(=O)OC7)CCC65O)C4)OC3C)OC2C)OC(C)C1OC1OC(CO)C(O)C(O)C1O (centres undefined)	MC4R ag barr 33 (no result: NALP1 yeast inh, Bfl-1 A1 inh, NALP3 yeast inh)
COc1ccccc1NC(=O)c1cn(CCC#N)nc1-c1cccc(Cl)c1	none
CCOc1ccc(-n2c(-c3cccs3)nc3ccccc3c2=O)cc1	none
CNC(=O)Oc1ccc2ncccc2c1	NALP1 yeast inh 52
CC12CC(=O)C3C(CCC4CC(=O)C=CC43C)C1CCC2=O (centres undefined)	none (no result: NALP1 yeast inh, Bfl-1 A1 inh, NALP3 yeast inh)
